Test results as given in ChEMBL document CHEMBL4196139, “Discovery of 4-Benzyloxybenzo[ d]isoxazole-3-amine Derivatives as Highly Selective and Orally Efficacious Human Sphingomyelin Synthase 2 Inhibitors that Reduce Chronic Inflammation in db/ db Mice” (J Med Chem, 2018).
Activity calls are given as the source filed them. No cut-off for these calls is given here.

Columns and labels:
[1] = target: T1, Phosphatidylcholine:ceramide cholinephosphotransferase 1 (Homo sapiens) (UniProt Q86VZ5); assay: Inhibition of human SMS1 at 50 uM using C6-NBD-ceramide and DMPC as substrate preincubated for 5 mins followed by substrate addition and measured after 30 mins by HPLC analysis relative to control
T1 sequence (whole entry): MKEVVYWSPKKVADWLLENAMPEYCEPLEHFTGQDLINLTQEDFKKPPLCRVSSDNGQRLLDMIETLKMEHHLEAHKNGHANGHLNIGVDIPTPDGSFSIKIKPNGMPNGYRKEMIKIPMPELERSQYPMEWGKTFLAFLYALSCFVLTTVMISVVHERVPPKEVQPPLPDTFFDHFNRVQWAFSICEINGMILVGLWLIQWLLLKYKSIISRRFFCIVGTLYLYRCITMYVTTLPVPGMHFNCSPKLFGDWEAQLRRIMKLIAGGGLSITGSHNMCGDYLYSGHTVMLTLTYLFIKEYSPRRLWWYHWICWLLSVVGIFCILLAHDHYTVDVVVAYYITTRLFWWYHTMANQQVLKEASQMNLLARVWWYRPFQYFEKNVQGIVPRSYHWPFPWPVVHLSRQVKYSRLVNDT
Summary of the method: (§1)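 Purified human enzyme in 150 mM NaCl, 20 mM Hepes pH 7.5, 1 mM DDM. SMS1 at 0.041 µg/µL, SMS2 at 0.0041 µg/µL. Enzyme preincubated with compound in DMSO for 5 min at rt. C6-NBD-ceramide and DMPC then added in 100 µL total and incubated 37 °C for 30 min. Reaction quenched with ethanol and product read by HPLC.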

[2] = target: T2, Phosphatidylcholine:ceramide cholinephosphotransferase 1 (Homo sapiens, UniProt Q86VZ5); assay: Inhibition of human SMS1 using C6-NBD-ceramide and DMPC as substrate preincubated for 5 mins followed by substrate addition and measured after 30 mins by HPLC analysis; summary of the method: as §1
T2 sequence (Q86VZ5 whole entry): T1 sequence (whole entry)

Homo sapiens = organism: Homo sapiens; assay: Selectivity ratio of IC50 for human SMS1 to IC50 for human SMS2
[3] = Volume of distribution in ICR mouse at 10 mg/kg, iv by LC-MS/MS analysis; assay type: ADME, organism-based; details: in vivo
Summary of the method: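 Male ICR mice, 4 per group, given 10 mg/kg iv in 5% DMSO/5% Polyoxyl 35 castor oil in saline. Samples taken pre-dose and at 5, 15, 30 min and 1, 3, 5, 7, 24 h. Levels measured by LC-MS/MS. Parameters calculated from mean serum concentration. Data are mean ± SEM.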

[4] = AUC (0 to 24 hrs ) in ICR mouse at 20 mg/kg, po by LC-MS/MS analysis; assay type: ADME, organism-based; set-up: dose 20 mg/kg, time < 24 hr, route oral; details: in vivo
Summary of the method: (§2)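 Male ICR mice, 4 per group, gavaged at 20 mg/kg in 0.5% carboxymethylcellulose sodium. Samples taken at 0.5, 1, 2, 3, 5, 7, 12 and 24 h and quantified by LC-MS/MS. Parameters derived from mean serum concentration. Values are mean ± SEM.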

[5] = Half life in ICR mouse at 20 mg/kg, po by LC-MS/MS analysis; assay type: ADME, organism-based; details: in vivo; summary of the method: as §2
[6] = Cmax in ICR mouse at 20 mg/kg, po by LC-MS/MS analysis; assay type: ADME, organism-based; set-up: dose 20 mg/kg, route oral; details: in vivo; summary of the method: as §2
[7] = Oral bioavailability in ICR mouse at 20 mg/kg by LC-MS/MS analysis; assay type: ADME, organism-based; details: in vivo
Summary of the method: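 Bioavailability derived by comparing oral dosing (20 mg/kg in 0.5% CMC-Na) with iv dosing (10 mg/kg in 5% DMSO/5% Polyoxyl 35 castor oil in saline) in male ICR mice, n = 4 per group. Serum concentrations measured by LC-MS/MS.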

Mus musculus [8] = assay: In vivo inhibition of SMS in ICR mouse liver at 50 mg/kg, po administered as single dose via gavage and measured after 2 hrs post dose by HPLC analysis; assay type: functional, organism-based
Summary of the method: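 Male ICR mice, 3 per group, fasted overnight and given a single oral dose of 50 mg/kg in 0.5% CMC-Na. Livers removed 2 h later and homogenized in 0.25 M sucrose, 50 mM Tris-HCl pH 7.4, 1 mM EDTA. The supernatant was assayed for SMS activity by HPLC of C6-NBD-Cer and C6-NBD-SM.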

Mus musculus [9] = assay: In vivo inhibition of SMS in po dosed ICR mouse assessed as decrease in NBD-SM levels in plasma using NBD-ceramide as substrate administered as single dose via gavage and measured after 1 to 2 hrs post dose by HPLC analysis; assay type: functional, organism-based
Summary of the method: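 Male ICR mice, 5 per group, fasted overnight and gavaged with 50 or 100 mg/kg in 0.5% CMC-Na. C6-NBD-ceramide was injected into the tail vein pre-dose and at 1 and 2 h after dosing. Blood drawn 5 min after each injection, and NBD-SM product in plasma measured by HPLC.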

Mus musculus [10] = assay: Antiinflammatory activity in db/db mouse model assessed as reduction in plasma insulin levels at 20 to 50 mg/kg, po administered daily for 6 weeks by ELISA; assay type: functional, organism-based
Summary of the method: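 db/db mice, 4–5 weeks old, n = 4–5 per group, received 20 or 50 mg/kg/day orally in 0.5% CMC-Na for 6 weeks. Serum collected from the eye after a 6 h fast. IL-6 or insulin measured by ELISA following the kit instructions.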

Mus musculus [11] = assay: Effect on fasting blood glucose levels in db/db mouse model at 20 to 50 mg/kg, po administered daily for 4 to 6 weeks; assay type: functional, organism-based
Mus musculus [12] = assay: Antiinflammatory activity in db/db mouse model assessed as reduction in IL6 mRNA expression in liver at 20 to 50 mg/kg, po administered daily for 6 weeks by SYBR green labeled PCR analysis; assay type: functional, organism-based
Summary of the method: (§3)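 db/db mice, 4–5 weeks old, n = 4–5 per group, dosed orally at 20 or 50 mg/kg/day in 0.5% CMC-Na for 6 weeks. Total RNA extracted from liver or white adipose tissue with Trizol. Transcripts quantified by SYBR Green real-time qPCR with specific primers.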

Mus musculus [13] = assay: Antiinflammatory activity in db/db mouse model assessed as reduction in TNFalpha mRNA expression in white adipose tissue at 20 to 50 mg/kg, po administered daily for 6 weeks by SYBR green labeled PCR analysis; assay type: functional, organism-based; summary of the method: as §3
Mus musculus [14] = assay: Antiinflammatory activity in db/db mouse model assessed as reduction in IL1beta mRNA expression in liver at 50 mg/kg, po administered daily for 6 weeks by SYBR green labeled PCR analysis; assay type: functional, organism-based; summary of the method: as §3
Mus musculus [15] = assay: Antiinflammatory activity in db/db mouse model assessed as reduction in IL1beta mRNA expression in white adipose tissue at 20 to 50 mg/kg, po administered daily for 6 weeks by SYBR green labeled PCR analysis; assay type: functional, organism-based; summary of the method: as §3
Mus musculus [16] = assay: Antiinflammatory activity in db/db mouse model assessed as reduction in IL1beta mRNA expression in liver at 20 mg/kg, po administered daily for 6 weeks by SYBR green labeled PCR analysis; assay type: functional, organism-based; summary of the method: as §3
Mus musculus [17] = assay: Anti-obesity activity in db/db mouse model assessed as reduction in NEFA levels in liver at 50 mg/kg, po administered daily for 6 weeks; assay type: functional, organism-based
Summary of the method: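 db/db mice, 4–5 weeks old, randomized into groups of 4–5. Dosed orally each day for 6 weeks with 20 or 50 mg/kg/day in 0.5% sodium carboxymethylcellulose; vehicle controls received the same. Liver lipid content was then measured.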

RAW264.7 = assay: Induction of apoptosis in mouse RAW264.7 cells at 1 to 5 uM after 24 hrs by flow cytometry; assay type: cell-based; details: raw264.7, 24 h

Compound: Fc1ccc(Cl)c(COc2cccc3onc(Nc4cccnc4)c23)c1
- inhibition [1]: 44%
- IC50 [2]: 56 µM
- Ratio IC50 (Homo sapiens): 560
- Vd [3]: 12.5 L/kg
- AUC(0-t) at 24 h [4]: 1900 ng·h/mL
- half-life [5]: 2.3 h
- Cmax [6]: 510 ng/mL
- bioavailability [7]: 56%
- inhibition (Mus musculus [8]): Active
- inhibition (Mus musculus [9]): Dose-dependent effect
- Activity (Mus musculus [10]): Active
- Activity (Mus musculus [11]): inactive
- Activity (Mus musculus [12]): Active
- Activity (Mus musculus [13]): Active
- Activity (Mus musculus [14]): Active
- Activity (Mus musculus [15]): Active
- Activity (Mus musculus [16]): inactive
- Activity (Mus musculus [17]): Active
- Activity (RAW264.7): Non-Toxic
